# Data as given in ChEMBL document CHEMBL1122980, “Stereoselective metabolism of conformational analogues of warfarin by beta-naphthoflavone-inducible cytochrome P-450” (J Med Chem, 1985).
# Organism: Rattus norvegicus
# Assay: Rate of metabolism in liver microsomes (BNF treated rats)
# Format: ADME
# Procedure, shortened: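 Liver microsomes pooled from three male Sprague–Dawley rats (140–170 g) given BNF ip (80 mg/kg in corn oil) daily for 3 days, taken on day 4. Microsomal protein 2 mg/mL. Substrate added after 2-min equilibration, 200 μg/mL in acetone, or warfarin also in pH 7.4 phosphate buffer. Incubated 20 min at 37 °C, triplicate. Hydroxy metabolites quantified by GC/MS against deuterated internal standards. Rates given per nmol P-450 per min, mean ±SD.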
SMILES,RPF,Metabolism rate [pmol/min/nmol P-450]
CO[C@]1(C)C[C@H](c2ccccc2)c2c(c3ccc(O)cc3oc2=O)O1,12.8 pM nM-1,
CO[C@]1(C)C[C@@H](c2ccccc2)c2c(c3cccc(O)c3oc2=O)O1,42.8 pM nM-1,
COC1(C)C[C@H](c2ccccc2)c2c(c3cc(O)ccc3oc2=O)O1 (some centres undefined),20.3 pM nM-1,
CO[C@]1(C)C[C@@H](c2ccccc2)c2c(c3ccc(O)cc3oc2=O)O1,14.9 pM nM-1,
CO[C@]1(C)C[C@H](c2ccccc2)c2c(c3cccc(O)c3oc2=O)O1,14.9 pM nM-1,
CO[C@]1(C)C[C@@H](c2ccc(O)cc2)c2c(c3ccccc3oc2=O)O1,73.5 pM nM-1,
CO[C@@]1(C)C[C@H](c2ccccc2)c2c(c3cccc(O)c3oc2=O)O1,15.1 pM nM-1,
COC1(C)C[C@H](c2ccc(O)cc2)c2c(c3ccccc3oc2=O)O1 (some centres undefined),76.2 pM nM-1,
CO[C@]1(C)C[C@H](c2ccc(O)cc2)c2c(c3ccccc3oc2=O)O1,52 pM nM-1,
CO[C@]1(C)C[C@@H](c2ccccc2)c2c(c3cc(O)ccc3oc2=O)O1,24.1 pM nM-1,
CO[C@@]1(C)C[C@@H](c2ccccc2)c2c(c3cccc(O)c3oc2=O)O1,34.6 pM nM-1,
COC1(C)C[C@@H](c2ccccc2)c2c(c3ccc(O)cc3oc2=O)O1 (some centres undefined),13.9 pM nM-1,
COc1c([C@H](CC(C)=O)c2ccc(O)cc2)c(=O)oc2ccccc12,85.3 pM nM-1,
COc1c([C@H](CC(C)=O)c2ccccc2)c(=O)oc2ccc(O)cc12,11.5 pM nM-1,
COc1c([C@H](CC(C)=O)c2ccccc2)c(=O)oc2cc(O)ccc12,8.3 pM nM-1,
COc1c([C@@H](CC(C)=O)c2ccccc2)c(=O)oc2cc(O)ccc12,31.2 pM nM-1,
COc1c([C@@H](CC(C)=O)c2ccc(O)cc2)c(=O)oc2ccccc12,47.8 pM nM-1,
COc1c([C@@H](CC(C)=O)c2ccccc2)c(=O)oc2ccc(O)cc12,19.1 pM nM-1,
COC1(C)C[C@H](c2ccccc2)c2c(c3ccc(O)cc3oc2=O)O1 (some centres undefined),19.3 pM nM-1,
CC(=O)C[C@H](c1ccccc1)c1c(O)c2cc(O)ccc2oc1=O,102 pmol/min/nmol,113.7
CC(=O)C[C@H](c1ccc(O)cc1)c1c(O)c2ccccc2oc1=O,,22.4
COC1(C)C[C@@H](c2ccccc2)c2c(c3cc(O)ccc3oc2=O)O1 (some centres undefined),14.8 pM nM-1,
CC(=O)C[C@@H](c1ccccc1)c1c(O)c2ccc(O)cc2oc1=O,195 pmol/min/nmol,216.8
CC(=O)C[C@@H](c1ccccc1)c1c(O)c2cc(O)ccc2oc1=O,37.1 pmol/min/nmol,41.2
CC(=O)C[C@@H](c1ccc(O)cc1)c1c(O)c2ccccc2oc1=O,,13.7
COC1(C)C[C@@H](c2ccc(O)cc2)c2c(c3ccccc3oc2=O)O1 (some centres undefined),64.8 pM nM-1,
